Results of several laboratories.
Compare with care: the assays were run in different laboratories.
Target: D(4) dopamine receptor (DRD4, Homo sapiens, UniProt P21917)
Method: radioligand
Sequence (P21917 1-419, as in one of the studies): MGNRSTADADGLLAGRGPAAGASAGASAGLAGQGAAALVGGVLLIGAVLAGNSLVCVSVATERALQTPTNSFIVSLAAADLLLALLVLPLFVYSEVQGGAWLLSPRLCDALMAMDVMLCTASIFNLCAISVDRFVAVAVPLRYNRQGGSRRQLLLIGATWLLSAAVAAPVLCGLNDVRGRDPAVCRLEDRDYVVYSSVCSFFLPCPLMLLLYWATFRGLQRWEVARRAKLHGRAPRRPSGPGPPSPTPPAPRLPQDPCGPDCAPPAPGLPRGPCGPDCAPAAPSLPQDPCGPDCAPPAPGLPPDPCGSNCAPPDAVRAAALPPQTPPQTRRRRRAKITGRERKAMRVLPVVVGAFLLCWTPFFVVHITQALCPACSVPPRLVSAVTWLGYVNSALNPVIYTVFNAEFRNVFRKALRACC

| SMILES | test | Ki [nM] |
| --- | --- | --- |
| CCCCN1CCC(COC(=O)c2ccc(N)c(OCF)c2)CC1 | cell-free assay | > 10000 |
| CCN(CC)c1ccc(C2Nc3ccc(C(=O)c4ccccc4)cc3NC3=C2C(=O)CC(C)(C)C3)cc1 (centres unmarked) | cell-free assay | 1530 |
| CCOc1c(O)cc(Br)c2c1CN1CCc3cc(OCC(F)F)c(O)cc3[C@@H]1C2 | cell-free assay | 2720 |
| c1ccc(CCC2=NCCN2CCc2ccccc2)cc1 | ligand displacement | 758 |
| COc1ccc2c(c1)C(=O)N(CCCN1CCN(c3ccccc3OC)CC1)C2 | ligand displacement | 8.4 |
| Oc1cccc(CCC2=NCCN2CCc2ccccc2)c1 | ligand displacement | 589 |
| CCCCCCCNCCCc1ccccc1 | ligand displacement | 390 |
| Cc1ccc(OC[C@@H]2CN(CCN3CCc4ccccc43)CCO2)cn1 | ligand displacement | 503 |
| Oc1ccc(CCC2=NCCN2CCc2ccccc2)cc1 | ligand displacement | > 10000 |
| CCCCCCCCCCCCNCCCc1ccc([N+](=O)[O-])cc1 | ligand displacement | 1800 |
| O=C1c2ccccc2CCCN1CCCCN1CCN(c2ccccn2)CC1 | ligand displacement | 6.5 |
